Laboratory results: ChEMBL document CHEMBL1133735, “Synthesis, in vitro anti-breast cancer activity, and intracellular decomposition of amino acid methyl ester and alkyl amide phosphoramidate monoesters of 3'-azido-3'-deoxythymidine (AZT)” (J Med Chem, 2000)

Assays:
[1] = Partition coefficient (logP); assay type: physicochemical; settings: octanol/water
Outline: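 Octanol and water pre-equilibrated (shaken 6 h, stood overnight); ~0.5 mg compound added, shaken 1 h at room temperature, centrifuged 1 h at 1000 rpm, left 30 h to equilibrate. Each phase read by UV absorbance, concentration from extinction coefficients via Beer-Lambert using standard curves over 2-300 µM. Duplicate or triplicate; mean of two values within 15%.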

MCF7 [2] = assay: In vitro cytotoxic concentration required to reduce MCF-7 cell growth by 50%; assay type: functional; settings: Homo sapiens
Outline: (§1)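 MCF-7 cells kept in RPMI 1640 with 10% heat-inactivated FBS, penicillin and streptomycin; 5×10^4 to 6×10^4 cells per well dosed with compound in PBS at final 0.001, 0.01, 0.1, 1, 10 and 100 µM; 48 h at 37 °C, 10% CO2. Brief trypsin release, viable cells counted by trypan blue exclusion; triplicate, untreated wells as control. CC50 = concentration giving 50% growth reduction versus control.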

CCRF-CEM [3] = assay: Tested for intracellular levels of AZT phosphate against CEM cell lines.; assay type: functional, Homo sapiens
Outline: (§2)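 About 1.5×10^6 MCF-7 or 3×10^6 CEM cells exposed to 100 µM compound for 17 h, then medium removed. Phosphorylated fractions (phosphates plus phosphoramidate) dephosphorylated with potato acid phosphatase in potassium hydrogen phthalate buffer, 4 h at 37 °C, dried, reconstituted in FPIA buffer; AZT quantified by RIA and phosphorylated amounts extrapolated. Reported as pmol per million cells.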

CCRF-CEM [4] = assay: Tested for intracellular levels of phosphoramidate against CEM cell lines.; assay type: functional, Homo sapiens; outline: as §2
CCRF-CEM [5] = assay: Cytotoxic activity against CEM cell lines.; assay type: functional, Homo sapiens
MCF7 [6] = assay: Cytotoxic activity against MCF-7 cell lines.; assay type: functional, Homo sapiens; outline: as §1
MCF7 [7] = assay: Tested for intracellular levels of AZT phosphate against MCF-7 cell lines.; assay type: functional, Homo sapiens; outline: as §2
MCF7 [8] = assay: Tested for intracellular levels of phosphoramidate against MCF-7 cell lines.; assay type: functional, Homo sapiens; outline: as §2

logP [1] | Compound | CC50 (MCF7 [2]) [µM] | other results
-1.5 | COC(=O)[C@H](CC(C)C)NP(=O)(O)OC[C@H]1OC(n2cc(C)c(=O)[nH]c2=O)C[C@H]1N=[N+]=[N-] (stereo not given in full) | > 100 | –
-1.38 | CNC(=O)[C@H](Cc1ccc(O)cc1)NP(=O)(O)OC[C@H]1OC(n2cc(C)c(=O)[nH]c2=O)C[C@H]1N=[N+]=[N-] (stereo not given in full) | > 100 | –
-1.39 | Cc1cn(C2C[C@@H](N=[N+]=[N-])[C@@H](COP(=O)(O)N[C@@H](Cc3c[nH]c4ccccc34)C(=O)NC3CC3)O2)c(=O)[nH]c1=O (stereo not given in full) | 90 | –
-1.3 | Cc1cn(C2C[C@@H](N=[N+]=[N-])[C@@H](COP(=O)(O)N[C@@H](Cc3c[nH]c4ccccc34)C(=O)NC(C)C)O2)c(=O)[nH]c1=O (stereo not given in full) | > 100 | –
-1.53 | CCNC(=O)[C@H](Cc1c[nH]c2ccccc12)NP(=O)(O)OC[C@H]1OC(n2cc(C)c(=O)[nH]c2=O)C[C@H]1N=[N+]=[N-] (stereo not given in full) | > 100 | –
-1.59 | COC(=O)[C@H](Cc1ccc(O)cc1)NP(=O)(O)OC[C@H]1OC(n2cc(C)c(=O)[nH]c2=O)C[C@H]1N=[N+]=[N-] (stereo not given in full) | 10 | –
-1.89 | CNC(=O)[C@@H](Cc1c[nH]c2ccccc12)NP(=O)(O)OC[C@H]1OC(n2cc(C)c(=O)[nH]c2=O)C[C@H]1N=[N+]=[N-] (stereo not given in full) | > 100 | –
-1.7 | CNC(=O)[C@@H](Cc1ccccc1)NP(=O)(O)OC[C@H]1OC(n2cc(C)c(=O)[nH]c2=O)C[C@H]1N=[N+]=[N-] (stereo not given in full) | > 100 | –
-1.56 | COC(=O)[C@@H](NP(=O)(O)OC[C@H]1OC(n2cc(C)c(=O)[nH]c2=O)C[C@H]1N=[N+]=[N-])C(C)C (stereo not given in full) | 6 | –
-0.914 | Cc1cn(C2C[C@@H](N=[N+]=[N-])[C@@H](COP(=O)(O)N[C@@H](Cc3c[nH]c4ccccc34)C(=O)NC3CCCCC3)O2)c(=O)[nH]c1=O (stereo not given in full) | 16 | –
-1.21 | CNC(=O)[C@H](C)NP(=O)(O)OC[C@H]1OC(n2cc(C)c(=O)[nH]c2=O)C[C@H]1N=[N+]=[N-] (stereo not given in full) | > 100 | –
-1.52 | CNC(=O)[C@H](CC(C)C)NP(=O)(O)OC[C@H]1OC(n2cc(C)c(=O)[nH]c2=O)C[C@H]1N=[N+]=[N-] (stereo not given in full) | > 100 | –
-1.64 | CNC(=O)[C@@H](NP(=O)(O)OC[C@H]1OC(n2cc(C)c(=O)[nH]c2=O)C[C@H]1N=[N+]=[N-])C(C)C (stereo not given in full) | 2.2 | –
-1.25 | COC(=O)[C@H](C)NP(=O)(O)OC[C@H]1OC(n2cc(C)c(=O)[nH]c2=O)C[C@H]1N=[N+]=[N-] (stereo not given in full) | 5.8 | –
-1.38 | CNC(=O)[C@H](Cc1c[nH]c2ccccc12)NP(=O)(O)OC[C@H]1OC(n2cc(C)c(=O)[nH]c2=O)C[C@H]1N=[N+]=[N-] (stereo not given in full) | 0.016 | –
-1.24 | COC(=O)CNP(=O)(O)OC[C@H]1OC(n2cc(C)c(=O)[nH]c2=O)C[C@H]1N=[N+]=[N-] (stereo not given in full) | > 100 | –
-1.49 | CNC(=O)[C@H](Cc1ccccc1)NP(=O)(O)OC[C@H]1OC(n2cc(C)c(=O)[nH]c2=O)C[C@H]1N=[N+]=[N-] (stereo not given in full) | 1.4 | –
-1.33 | COC(=O)[C@@H](Cc1ccccc1)NP(=O)(O)OC[C@H]1O[C@@H](n2cc(C)c(=O)[nH]c2=O)C[C@@H]1N=[N+]=[N-] | > 100 | –
-1.84 | COC(=O)[C@H](Cc1ccccc1)NP(=O)(O)OC[C@H]1O[C@@H](n2cc(C)c(=O)[nH]c2=O)C[C@@H]1N=[N+]=[N-] | 0.4 | Amount (CCRF-CEM [3]): 120.7 pM (10e6*cells)-1; Amount (CCRF-CEM [4]): 7.8 pM (10e6*cells)-1; Cytotoxicity (CCRF-CEM [5]): >100 µM; Cytotoxicity (MCF7 [6]): 0.4 µM; Amount (MCF7 [7]): 221 pM (10e6*cells)-1; Amount (MCF7 [8]): 295 pM (10e6*cells)-1
-1.36 | COC(=O)[C@@H](Cc1c[nH]c2ccccc12)NP(=O)(O)OC[C@H]1O[C@@H](n2cc(C)c(=O)[nH]c2=O)C[C@@H]1N=[N+]=[N-] | > 100 | –
-0.686 | COC(=O)[C@H](Cc1c[nH]c2ccccc12)NP(=O)(O)OC[C@H]1O[C@@H](n2cc(C)c(=O)[nH]c2=O)C[C@@H]1N=[N+]=[N-] | 0.059 | Amount (CCRF-CEM [3]): 115.8 pM (10e6*cells)-1; Amount (CCRF-CEM [4]): 14.6 pM (10e6*cells)-1; Cytotoxicity (CCRF-CEM [5]): >100 µM; Cytotoxicity (MCF7 [6]): 0.059 µM; Amount (MCF7 [7]): 196.5 pM (10e6*cells)-1; Amount (MCF7 [8]): 213.6 pM (10e6*cells)-1
-1.15 | CNC(=O)CNP(=O)(O)OC[C@H]1O[C@@H](n2cc(C)c(=O)[nH]c2=O)C[C@@H]1N=[N+]=[N-] | 5 | –
– | Cc1cn([C@H]2C[C@H](N=[N+]=[N-])[C@@H](CO)O2)c(=O)[nH]c1=O [ZIDOVUDINE] | – | Amount (CCRF-CEM [3]): 810.9 pM (10e6*cells)-1; Cytotoxicity (CCRF-CEM [5]): 14.3 µM; Cytotoxicity (MCF7 [6]): 0.008 µM; Amount (MCF7 [7]): 2658.4 pM (10e6*cells)-1
